Test results published in ChEMBL document CHEMBL1158481, “Adenine-based acyclic nucleotides as novel P2X3 receptor ligands” (J Med Chem, 2009).
Calls of active or inactive are those of the source. The calls are words filed in the database; no cut-off is given here.

Assays:
Conditions in all cases: HEK293
[1] = target: T1, P2X purinoceptor 3 (Rattus norvegicus) (UniProt P49654); assay: Agonist activity at rat P2X3 receptor expressed in HEK cells assessed as induction of inward current at 100 uM by patch clamp method relative to alpha, beta-meATP; type: functional, cell-based
T1 sequence (whole entry): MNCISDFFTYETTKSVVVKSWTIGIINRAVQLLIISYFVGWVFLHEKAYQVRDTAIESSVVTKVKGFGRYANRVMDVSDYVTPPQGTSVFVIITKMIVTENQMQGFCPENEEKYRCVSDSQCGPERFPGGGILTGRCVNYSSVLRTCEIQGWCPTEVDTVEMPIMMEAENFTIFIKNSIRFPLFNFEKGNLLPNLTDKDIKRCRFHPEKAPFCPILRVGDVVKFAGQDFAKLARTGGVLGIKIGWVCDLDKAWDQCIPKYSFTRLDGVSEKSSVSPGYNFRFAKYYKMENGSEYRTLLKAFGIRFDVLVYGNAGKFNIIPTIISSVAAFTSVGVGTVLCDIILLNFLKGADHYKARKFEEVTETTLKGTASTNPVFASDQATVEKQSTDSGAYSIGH
Procedure, shortened: (§1)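 HEK 293T cells transiently transfected with rat P2X3 (calcium phosphate), recorded 48 h post-transfection by whole-cell patch clamp at -60 mV in HEPES-buffered saline pH 7.4, CsCl pipette. Compound applied at 100 μM by rapid superfusion; inward current compared with averaged control current from ≥3 applications of α,β-meATP 100 μM for 2 s, 5 min apart.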

[2] = target: T1, P2X purinoceptor 3 (Rattus norvegicus); assay: Activity at rat P2X3 receptor expressed in HEK cells assessed as induction of inward current at 100 uM by patch clamp method; type: cell-based; procedure, shortened: as §1
[3] = target: T1, P2X purinoceptor 3 (Rattus norvegicus); assay: Activity at rat P2X3 receptor expressed in HEK cells assessed inhibition of alpha, beta-meATP induced response by patch clamp method; type: cell-based
Procedure, shortened: (§2)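 Rat P2X3 subunit plasmid transfected (calcium phosphate) into HEK 293T cells, used 48 h later. Whole-cell clamp at -60 mV, fast superfusion; acyclic nucleotide (100 μM) preapplied 20 s, then α,β-meATP 100 μM for 2 s. Peak inward current expressed as % of control α,β-meATP response; n=7 cells, mean ± SEM, paired t or Mann-Whitney test.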

[4] = target: T1, P2X purinoceptor 3 (Rattus norvegicus); assay: Antagonist activity at rat P2X3 receptor expressed in HEK cells assessed as inhibition of alpha, beta-meATP-induced inward current at 100 uM by patch clamp method; type: functional, cell-based; set-up: scale not given: the % may be the effect or the level left; procedure, shortened: as §2
[5] = target: T1, P2X purinoceptor 3 (Rattus norvegicus); assay: Agonist activity at rat P2X3 receptor expressed in HEK cells assessed as induction of alpha, beta-meATP inward current at 100 uM pretreated before alpha, beta-meATP induction by patch clamp method; type: functional, cell-based; procedure, shortened: as §2
[6] = target: T1, P2X purinoceptor 3 (Rattus norvegicus); assay: Activity at rat P2X3 receptor expressed in HEK cells assessed as depression of amplitude current subsequent response to alpha, beta-meATP by patch clamp method relative to control; type: cell-based; procedure, shortened: as §2

Row | Activity [1] | Activity [2] | Compound | also measured
1 | inactive |  | Nc1ncnc2c1ncn2CCCCOP(=O)(O)O | 
2 | 38% | Active | CCCCC#Cc1nc(N)c2ncn(CCCCOP(=O)(O)OP(=O)(O)OP(=O)(O)O)c2n1 | Activity [3]: Active
3 | inactive |  | Nc1nc(Cl)nc2c1ncn2CCCCOP(=O)(O)O | Activity [4]: 20%
4 | 32% |  | Nc1ncnc2c1ncn2CCCCOP(=O)(O)OP(=O)(O)O | 
5 | inactive | inactive | Nc1nc(N)c2ncn(CCCCOP(=O)(O)O)c2n1 | Activity [4]: 20%
6 |  | Active | Nc1ncnc2c1ncn2[C@@H]1O[C@H](COP(=O)(O)CP(=O)(O)OP(=O)(O)O)[C@@H](O)[C@H]1O (single isomer, unassigned) | 
7 | Active |  | Nc1nc(Cl)nc2c1ncn2CCCCOP(=O)(O)OP(=O)(O)O | 
8 | Active |  | Nc1nc(OCCc2ccccc2)nc2c1ncn2CCCCOP(=O)(O)OP(=O)(O)O | 
9 | inactive |  | Nc1nc(OCCc2ccccc2)nc2c1ncn2CCCCOP(=O)(O)O | Activity [4]: 20%
10 | 25% | Active | Nc1nc(N)c2ncn(CCCCOP(=O)(O)OP(=O)(O)OP(=O)(O)O)c2n1 | Activity [5]: 17%
11 | inactive | inactive | CCCCC#Cc1nc(N)c2ncn(CCCCOP(=O)(O)O)c2n1 | Activity [4]: 20%
12 | 30% |  | Nc1nc(Cl)nc2c1ncn2CCCCOP(=O)(O)OP(=O)(O)OP(=O)(O)O | 
13 | Active | Active | Nc1nc(N)c2ncn(CCCCOP(=O)(O)OP(=O)(O)O)c2n1 | 
14 | 60% | Active | Nc1nc(I)nc2c1ncn2CCCCOP(=O)(O)OP(=O)(O)OP(=O)(O)O | Activity [3]: Active
15 | 36% |  | Nc1ncnc2c1ncn2CCCCOP(=O)(O)OP(=O)(O)OP(=O)(O)O | 
16 | inactive | inactive | Nc1nc(I)nc2c1ncn2CCCCOP(=O)(O)O | Activity [6]: 80%; Activity [4]: 20%
17 | Active |  | Nc1nc(OCCc2ccccc2)nc2c1ncn2CCCCOP(=O)(O)OP(=O)(O)OP(=O)(O)O | 
